Source: PubChem
Rev-erbA mod – Rev-erb alpha (human) modulation. Rev-erbα–FITC-DNA binding, fluorescence polarization, 90 min. AID 1259318. P20393. 370,000 tested, 0.79% active. activity, % at 10 µM;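 active = activity above about 14%, limit read from the data; passing the limit was not always enough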;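 also: 0% = DMSO wells with 35 nM protein and 100% = DMSO wells with 750 nM protein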
Target sequence (P20393 whole entry, looked up): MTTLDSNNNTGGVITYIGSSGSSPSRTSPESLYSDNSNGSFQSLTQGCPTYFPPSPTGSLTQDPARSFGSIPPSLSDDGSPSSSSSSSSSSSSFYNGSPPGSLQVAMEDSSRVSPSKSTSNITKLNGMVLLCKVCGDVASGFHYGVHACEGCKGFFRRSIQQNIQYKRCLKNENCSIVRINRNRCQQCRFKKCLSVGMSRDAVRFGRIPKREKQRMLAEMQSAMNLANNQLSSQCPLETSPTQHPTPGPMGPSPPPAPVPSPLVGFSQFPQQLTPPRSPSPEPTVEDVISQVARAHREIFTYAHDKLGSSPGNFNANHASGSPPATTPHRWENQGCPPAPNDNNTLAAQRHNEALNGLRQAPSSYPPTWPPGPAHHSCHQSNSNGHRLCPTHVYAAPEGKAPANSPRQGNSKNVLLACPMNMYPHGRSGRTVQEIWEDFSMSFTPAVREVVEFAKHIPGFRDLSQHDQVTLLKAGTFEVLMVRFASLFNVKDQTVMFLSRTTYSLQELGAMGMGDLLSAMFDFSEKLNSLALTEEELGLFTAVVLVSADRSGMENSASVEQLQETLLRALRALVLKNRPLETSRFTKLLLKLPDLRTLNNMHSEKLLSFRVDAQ
NR2E3 ag-1 – NR2E3 (human) agonism. Q9Y5X4. GST-NR2E3/biotin-RetCOR TR-FRET, 1536-well. inhibition of corepressor binding, % at 4.78 µM. 320,000 tested, 0.12% active. AID 2300;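 active = percent inhibition above the cutoff of mean plus 3 SD of all tested compounds, set per screening campaign, cut at about 20% in these data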;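 also: 0% = DMSO wells and 100% = biotin wells as full block of FRET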
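Material: NR2E3–RetCOR corepressor complex | Quantity: 1.35 nM GST-tagged NR2E3 final | Schedule: 5 h at 4 °C | Replication: Singlicate compound wells | Reagent: RetCOR corepressor, biotinylated, 7 nM | Controls: Biotin wells as high control, 0.6% DMSO wells as low control | Signal: TR-FRET, Eu(K)-anti-GST donor, streptavidin-D2 acceptor, ex 340, em 617/671 nm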
NR2E3 ag-2 – human photoreceptor-specific nuclear receptor agonism. CHO-S Gal4-NCOR/VP16-NR2E3 two-hybrid, luciferase. inhibition of corepressor binding, % at 3.98 µM. 360,000 tested, 0.35% active. AID 602229;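 active = inhibition above the mean of all tested compounds plus 3 SD, cut at about 70% in these data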;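 also: 0% = DMSO with NR2E3 transfected cells and 100% = cells lacking NR2E3 construct; higher means lower luciferase signal from less NR2E3 corepressor binding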
PG9 Ab binder – binds the HIV-1 gp120 antibody PG9; TR-FRET gp120-PG9 antibody binding; inhibition, % at 6.7 µM; 360,000 tested, 0.43% active; AID 624416; in the data active = inhibition above about 8.5%
NR2E3 agonist cf – NR2E3 (human) agonism, confirmation | activation (reported as inhibition), % at 3.98 µM | shares compounds with NR2E3 ag-1 | 360 tested, 39% active | cell-free NR2E3 corepressor release, TR-FRET, 5 h; in the data active = activation above about 20%
PPARg-NCOR2 ctr – counter-screen for NR2E3 agonists: human PPARgamma-NCOR2 interaction agonists; AID 504787; TR-FRET PPARg-NCOR2 coregulator interaction, biochemical; inhibition, % at 3.98 µM; 360 tested, 45% active; shares compounds with NR2E3 ag-1; in the data active = inhibition above about 20%;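 also: 0% = DMSO vehicle and 100% = wells without protein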
PG9 binder conf – PG9 antibody binding, confirmed | shares compounds with PG9 Ab binder | TR-FRET PG9 antibody binding, biochemical | inhibition, % at 6.7 µM | AID 651571 | 1,500 tested, 90% active; in the data active = inhibition above about 9%
PGV04 counter – PGV04 control antibody binding, counter-screen. AID 651604. 1,500 tested, 95% active. inhibition, % at 6.7 µM. TR-FRET PGV04 antibody-gp120 binding, biochemical. shares compounds with PG9 Ab binder; in the data active = inhibition above about 9.5%
Active calls of the source: *; . = no result given. A selection: hits, their analogues and other compounds. The true share with any hit is near 1.4%.

SMILES	Rev-erbA mod	NR2E3 ag-1	NR2E3 ag-2	PG9 Ab binder	NR2E3 agonist cf	PPARg-NCOR2 ctr	others
O=C(O)CCCCC1SCC2NC(=O)NC21 (stereo unspecified)	1	38*	-35	-1	5	25*
Cc1cc(SCC(=O)NC2CCCC2)nc2ccccc12	4	22*	-10	16*	8	5	PG9 binder conf=31*;PGV04 counter=44*
O=C(Cc1c(Cl)cccc1Cl)Nc1ccncc1Cl	1	4	22	-1	.	.
CCc1cc2c(C)ccc(C)c2nc1SCC(=O)Nc1c(C)[nH]c(=O)[nH]c1=O	-3	0	26	3	.	.
Cc1ccc2c(c1)N(CCCC(=O)N(C)Cc1ccccc1F)C(=O)CO2	0	.	.	.	.	.
N#Cc1c(-c2ccc(F)cc2)cc(-c2ccccc2)nc1SCC(=O)NCC(=O)O	5	2	-27	0	.	.
Cc1ccc(S(=O)(=O)NCC(=O)N2CCN(c3ccccn3)CC2)s1	-8	.	.	.	.	.
CCc1cccc2c(C(C)c3ccccc3O)c[nH]c12 (stereo unspecified)	3	.	.	.	.	.
CCOC(=O)C1=C(C(=O)OCC)C2N(Cc3ccc(C#N)cc3)c3ccccc3[C@@]23C[C@@H](C(=O)OC)N(S(=O)(=O)c2ccc(C)cc2)C3=N1 (stereo partly specified)	6	.	.	-1	.	.
O=C(C1=C(O)C(=O)N(CCCn2ccnc2)C1c1ccc(F)cc1)c1ccco1 (stereo unspecified)	0	36*	-8	2	4	2
Cc1nc2ccccc2nc1SCC(=O)N1CCC(C)CC1	3	22*	15	38*	13	16	PG9 binder conf=34*;PGV04 counter=42*
Cc1c(NC(=O)C2CCCN(S(=O)(=O)c3ccc(F)cc3)C2)c(=O)n(-c2ccccc2)n1C (stereo unspecified)	5	.	.	.	.	.
CN1C(=O)N(C)c2ccc(C=O)c3cccc1c23	8	2	-26	-3	.	.
CCOC(=O)C1=C(c2ccccc2)O/C(=C(/C#N)C(F)(F)F)S1	.	3	.	.	.	.
COC(=O)c1cc2c(C)cc3ccc(C)cn3c-2c1C(=O)OC	3	15	-10	11*	.	.	PG9 binder conf=17*;PGV04 counter=22*
COc1ccc(CN2CCC(CNC(=O)NC3CCCC3)CC2)cc1	-5	.	.	.	.	.
C=CCOc1ccc(C2C(C(=O)c3ccc(C)o3)=C(O)C(=O)N2Cc2cccnc2)cc1 (stereo unspecified)	-4	20*	-1	11*	5	5	PG9 binder conf=27*;PGV04 counter=31*
CCN1CCCCC(NC(=O)c2ccccc2C)C1=O (stereo unspecified)	-1	.	.	.	.	.
N#Cc1c(-c2ccco2)nc(SCC(=O)Nc2cccc(Cl)c2)[nH]c1=O	-3	26*	-27	15*	7	22*	PG9 binder conf=28*;PGV04 counter=32*
O=C(NNc1ccccc1)C(=O)NNS(=O)(=O)c1ccc(CCCl)cc1	-6	0	39	-3	.	.
CC1CCCN(C(=O)CSc2cnc3ccccc3n2)C1 (stereo unspecified)	4	48*	-56	30*	14	11	PG9 binder conf=35*;PGV04 counter=39*
COC(=O)[C@H](C(C)C)N1Cc2nnn(Cc3ccc(C)cc3)c2-c2cc(F)ccc2S1(=O)=O	0	.	.	.	.	.
O=C(C1=C(O)C(=O)N(CCN2CCOCC2)C1c1ccc(F)cc1)c1cc2ccccc2o1 (stereo unspecified)	2	27*	-3	11*	31*	32*	PG9 binder conf=17*;PGV04 counter=22*
CSc1nc(Sc2ccccc2Cl)c2ccccc2n1	3	26*	-2	9.1*	10	13	PG9 binder conf=17*;PGV04 counter=22*
Cc1cccc(C)c1NC(=O)CCCCCC1NC(=O)NC1C (stereo unspecified)	-4	47*	-4	1	35*	3
SMILES	Rev-erbA mod	NR2E3 ag-1	NR2E3 ag-2	PG9 Ab binder	NR2E3 agonist cf	PPARg-NCOR2 ctr	others
O=C(O)CCCN1CCC(O[C@@H](c2ccc(Cl)cc2)c2ccccn2)CC1	-11	.	.	.	.	.
CCOc1cccc(C2C(C(=O)c3ccc(C)o3)=C(O)C(=O)N2Cc2ccncc2)c1 (stereo unspecified)	10	26*	-14	5	2	9
O=C1C(=O)N(Cc2cccnc2)C(c2cccc(Br)c2)/C1=C(/O)c1ccc2c(c1)OCO2 (stereo unspecified)	6	47*	-5	37*	27*	31*	PG9 binder conf=39*;PGV04 counter=46*
Oc1ccccc1-c1nc(NCc2cccnc2)c2ccccc2n1	4	2	-12	1	.	.
COC(=O)[C@]12C[C@H](CC(=O)NCCC(C)C)C(=O)N(Cc3ccc(Cl)cc3Cl)C1=C[C@H](C(C)(C)C)O[C@@H]2C	-1	.	.	.	.	.
Cc1ccc(C(O)c2ncc(-c3ccc(Cl)cc3)[nH]2)cc1F (stereo unspecified)	-6	.	46	1	.	.
O=C(C1=C(O)C(=O)N(CCCN2CCOCC2)C1c1ccccn1)c1cc2ccccc2o1 (stereo unspecified)	-2	34*	-8	15*	16	22*	PG9 binder conf=19*;PGV04 counter=25*
COc1cccc(C(=O)Nc2ccc3ccccc3c2)c1	2	30*	-140	-1	2	-3
COc1cccc(C2/C(=C(/O)c3ccc4c(c3)OCO4)C(=O)C(=O)N2CCN2CCOCC2)c1 (stereo unspecified)	-1	30*	-11	21*	29*	27*	PG9 binder conf=31*;PGV04 counter=37*
Cc1cc2ccccc2nc1SCC(=O)NC1CCCC1	5	12	16	9.7*	.	.	PG9 binder conf=15*;PGV04 counter=18*
CC1=NN(c2ccc(C)c(C)c2)C(=O)C1C(c1cccc(O)c1)C1C(=O)N(c2ccc(C)c(C)c2)N=C1C (stereo unspecified)	-1	21*	28	-2	-4	6
